In brackets after ≈: the same amount, converted by molar mass.
Legend:
Staphylococcus aureus [1] = test: Efficacy on systematic infections against Staphylococcus aureus A 9537 after oral administration in mice; assay type: functional; settings: read-out: PD50
Procedure, shortened: (§1)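 Mice given compound orally after lethal systemic infection. Read-out is the oral dose protecting 50% of mice from death (PD50), reported in mg/kg.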

Enterococcus faecalis = test: In vitro minimum inhibitory concentration (MIC) against Enterococcus faecalis A 9808 at 37 degrees C for 18 h.; assay type: functional
Procedure, shortened: (§2)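 Two-fold serial broth dilution in nutrient broth. Inoculum adjusted to 10^6 cfu/mL. Compounds tested from 0.0005 to 250 µg/mL.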

Escherichia coli [2] = test: Efficacy on systematic infections against Escherichia coli A 15119 after oral administration in mice; assay type: functional; settings: read-out: PD50; procedure, shortened: as §1
Enterococcus faecium = test: In vitro minimum inhibitory concentration (MIC) against Enterococcus faecium A 24885 at 37 degrees C for 18 h.; assay type: functional; procedure, shortened: as §2
Serratia marcescens = test: In vitro minimum inhibitory concentration (MIC) against Serratia marcescens A 20019 at 37 degrees C for 18 hr; assay type: functional; procedure, shortened: as §2
Pseudomonas aeruginosa [3] = test: In vitro minimum inhibitory concentration (MIC) against Pseudomonas aeruginosa A 9843 at 37 degrees C for 18 h; assay type: functional; procedure, shortened: as §2
Enterobacter cloacae [4] = test: (§3) In vitro minimum inhibitory concentration (MIC) against Enterobacter cloacae A 9656 at 37 degrees C for 18 h.; assay type: functional
Staphylococcus aureus [5] = test: In vitro minimum inhibitory concentration (MIC) against Staphylococcus aureus Smith A 9537 at 37 degrees C for 18 hr; assay type: functional; procedure, shortened: as §2
Escherichia coli [6] = test: In vitro minimum inhibitory concentration (MIC) against Escherichia coli A 15119 at 37 degrees C for 18 h.; assay type: functional; procedure, shortened: as §2
Morganella morganii = test: In vitro minimum inhibitory concentration (MIC) against Morganella morganii A 15153 at 37 degrees C for 18 h.; assay type: functional; procedure, shortened: as §2
Klebsiella pneumoniae [7] = test: In vitro minimum inhibitory concentration (MIC) against Klebsiella pneumoniae A 9664 at 37 degrees C for 18 h.; assay type: functional; procedure, shortened: as §2
[8] = Tested for aqueous solubility; settings: aqueous medium
Pseudomonas aeruginosa [9] = test: Efficacy on systematic infections against Pseudomonas aeruginosa A 9843 after oral administration in mice; assay type: functional; settings: read-out: PD50; procedure, shortened: as §1
Klebsiella pneumoniae [10] = test: Efficacy on systematic infections against Klebsiella pneumoniae A 9664 after oral administration in mice; assay type: functional; settings: read-out: PD50; procedure, shortened: as §1
Escherichia coli [11] = test: In vitro minimum inhibitory concentration (MIC) against Escherichia coli A 15119 at 37 degrees Celsius for 18 h.; assay type: functional; procedure, shortened: as §2
Enterobacter cloacae [12] = test: as §3; assay type: functional; procedure, shortened: as §2; remark: listed apart in the source
Enterobacter cloacae [13] = test: In vitro minimum inhibitory concentration (MIC) against Enterobacter cloacae A 9656 at 37 degree C for 18 h.; assay type: functional; procedure, shortened: as §2
Pseudomonas aeruginosa [14] = test: In vitro minimum inhibitory concentration (MIC) against Pseudomonas aeruginosa A 9843 at 37 degrees Celsius for 18 h; assay type: functional; procedure, shortened: as §2
Canis familiaris = organism: Canis familiaris; settings: dog, in vivo, po, 25 mg/kg
Pseudomonas aeruginosa [15] = test: In vitro minimum inhibitory concentration (MIC) against Pseudomonas aeruginosa A 9843 at 37 degree C for 18 h; assay type: functional; procedure, shortened: as §2
Klebsiella pneumoniae [16] = test: In vitro minimum inhibitory concentration (MIC) against Klebsiella pneumoniae A 9664 at 37 degrees Celsius for 18 h.; assay type: functional; procedure, shortened: as §2
Enterobacter cloacae [17] = test: In vitro minimum inhibitory concentration (MIC) against Enterobacter cloacae A 9656 at 37 degrees Celsius for 18 h.; assay type: functional; procedure, shortened: as §2

Row | Compound | MIC (Enterococcus faecalis) | MIC (Enterococcus faecium) | MIC (Serratia marcescens) | MIC (Staphylococcus aureus [5]) | MIC (Escherichia coli [6]) | MIC (Morganella morganii) | MIC (Klebsiella pneumoniae [7]) | ED50 (Staphylococcus aureus [1]) | MIC (Pseudomonas aeruginosa [3]) | MIC (Enterobacter cloacae [4]) | solubility [8] | ED50 (Pseudomonas aeruginosa [9]) | ED50 (Klebsiella pneumoniae [10]) | further results
1 | CC(C)(C)n1cc(C(=O)O)c(=O)c2cc(F)c(N3CCNCC3)cc21 | 1 µg/mL (≈ 2.88 µM) | 4 µg/mL (≈ 11.5 µM) | 0.5 µg/mL (≈ 1.44 µM) | 0.06 µg/mL (≈ 0.173 µM) | 0.06 µg/mL (≈ 0.173 µM) | 0.25 µg/mL (≈ 0.72 µM) | 0.13 µg/mL (≈ 0.374 µM) | 2.4 mg/kg | 0.5 µg/mL (≈ 1.44 µM) | 0.13 µg/mL (≈ 0.374 µM) | 130 µg/mL (≈ 374 µM) | 29 mg/kg | 10.3 mg/kg | ED50 (Escherichia coli [2]): 21.7 mg/kg
2 | CC1CN(c2cc3c(cc2F)c(=O)c(C(=O)O)cn3C(C)(C)C)CCN1 (stereo not given) | 1 µg/mL (≈ 2.77 µM) | 4 µg/mL (≈ 11.1 µM) | 0.5 µg/mL (≈ 1.38 µM) | 0.06 µg/mL (≈ 0.166 µM) | 0.008 µg/mL (≈ 0.0221 µM) | 0.5 µg/mL (≈ 1.38 µM) | 0.015 µg/mL (≈ 0.0415 µM) | 5.4 mg/kg | 1 µg/mL (≈ 2.77 µM) | 0.03 µg/mL (≈ 0.083 µM) | 1560 µg/mL (≈ 4320 µM) | 25 mg/kg | 5.4 mg/kg | 
3 | CC1CN(c2cc3c(cc2F)c(=O)c(C(=O)O)cn3C(C)(C)C)CC(C)N1 (stereo not given) | 2 µg/mL (≈ 5.33 µM) | 8 µg/mL (≈ 21.3 µM) | 2 µg/mL (≈ 5.33 µM) | 0.25 µg/mL (≈ 0.666 µM) |  | 1 µg/mL (≈ 2.66 µM) | 0.5 µg/mL (≈ 1.33 µM) |  | 4 µg/mL (≈ 10.7 µM) |  |  |  |  | MIC (Escherichia coli [11]): 0.13 µg/mL (≈ 0.346 µM); MIC (Enterobacter cloacae [12]): 0.13 µg/mL (≈ 0.346 µM)
4 | CC(C)(C)n1cc(C(=O)O)c(=O)c2cc(F)c(N3CCNCC3)nc21 | 0.5 µg/mL (≈ 1.44 µM) | 8 µg/mL (≈ 23 µM) | 0.25 µg/mL (≈ 0.718 µM) | 0.06 µg/mL (≈ 0.172 µM) | 0.015 µg/mL (≈ 0.0431 µM) | 0.25 µg/mL (≈ 0.718 µM) | 0.13 µg/mL (≈ 0.373 µM) | 1.1 mg/kg | 1 µg/mL (≈ 2.87 µM) | 0.06 µg/mL (≈ 0.172 µM) | 820 µg/mL (≈ 2350 µM) | 10.9 mg/kg | 4.8 mg/kg | ED50 (Escherichia coli [2]): 4.7 mg/kg; AUC (Canis familiaris): 50000 ng·h/mL
5 | CC(C)(C)n1cc(C(=O)O)c(=O)c2cc(F)c(N3CCNC(CF)C3)nc21.CS(=O)(=O)O (stereo not given) | 4 µg/mL | 16 µg/mL | 1 µg/mL | 0.13 µg/mL | 0.13 µg/mL | 1 µg/mL |  |  |  | 0.06 µg/mL |  |  |  | MIC (Pseudomonas aeruginosa [15]): 4 µg/mL; MIC (Klebsiella pneumoniae [16]): 0.13 µg/mL

The next lines start with results.

Row | MIC (Enterococcus faecalis) | MIC (Enterococcus faecium) | MIC (Serratia marcescens) | MIC (Staphylococcus aureus [5]) | MIC (Escherichia coli [6]) | MIC (Morganella morganii) | MIC (Klebsiella pneumoniae [7]) | Compound | ED50 (Staphylococcus aureus [1]) | MIC (Pseudomonas aeruginosa [3]) | MIC (Enterobacter cloacae [4]) | solubility [8] | ED50 (Pseudomonas aeruginosa [9]) | ED50 (Klebsiella pneumoniae [10]) | further results
6 | 0.5 µg/mL (≈ 1.38 µM) | 2 µg/mL (≈ 5.52 µM) | 4 µg/mL (≈ 11 µM) | 0.13 µg/mL (≈ 0.359 µM) | 0.5 µg/mL (≈ 1.38 µM) | 4 µg/mL (≈ 11 µM) | 2 µg/mL (≈ 5.52 µM) | CC1CN(c2nc3c(cc2F)c(=O)c(C(=O)O)cn3C(C)(C)C)CCN1 (stereo not given) |  | 8 µg/mL (≈ 22.1 µM) |  |  |  |  | MIC (Enterobacter cloacae [13]): 1 µg/mL (≈ 2.76 µM)
7 | 2 µg/mL (≈ 5.52 µM) | 0.5 µg/mL (≈ 1.38 µM) | 0.25 µg/mL (≈ 0.69 µM) | 0.06 µg/mL (≈ 0.166 µM) | 0.06 µg/mL (≈ 0.166 µM) | 0.5 µg/mL (≈ 1.38 µM) | 0.06 µg/mL (≈ 0.166 µM) | CN1CCN(c2nc3c(cc2F)c(=O)c(C(=O)O)cn3C(C)(C)C)CC1 |  | 1 µg/mL (≈ 2.76 µM) | 0.06 µg/mL (≈ 0.166 µM) |  |  |  | 
8 | 0.5 µg/mL (≈ 1.38 µM) | 4 µg/mL (≈ 11.1 µM) | 2 µg/mL (≈ 5.53 µM) | 0.06 µg/mL (≈ 0.166 µM) | 0.5 µg/mL (≈ 1.38 µM) | 1 µg/mL (≈ 2.77 µM) | 0.25 µg/mL (≈ 0.692 µM) | CC1(N)CCN(c2cc3c(cc2F)c(=O)c(C(=O)O)cn3C(C)(C)C)C1 (stereo not given) |  |  | 0.5 µg/mL (≈ 1.38 µM) |  |  |  | MIC (Pseudomonas aeruginosa [14]): 2 µg/mL (≈ 5.53 µM)
9 | 0.5 µg/mL (≈ 1.38 µM) | 4 µg/mL (≈ 11 µM) | 0.5 µg/mL (≈ 1.38 µM) | 0.015 µg/mL (≈ 0.0414 µM) | 0.06 µg/mL (≈ 0.166 µM) | 0.5 µg/mL (≈ 1.38 µM) | 0.06 µg/mL (≈ 0.166 µM) | CC1(N)CCN(c2nc3c(cc2F)c(=O)c(C(=O)O)cn3C(C)(C)C)C1 (stereo not given) |  |  | 0.13 µg/mL (≈ 0.359 µM) |  |  |  | MIC (Pseudomonas aeruginosa [14]): 2 µg/mL (≈ 5.52 µM)
10 | 0.13 µg/mL (≈ 0.345 µM) | 4 µg/mL (≈ 10.6 µM) | 1 µg/mL (≈ 2.66 µM) | 0.06 µg/mL (≈ 0.159 µM) | 0.06 µg/mL (≈ 0.159 µM) | 1 µg/mL (≈ 2.66 µM) | 0.06 µg/mL (≈ 0.159 µM) | CCNC1CCN(c2nc3c(cc2F)c(=O)c(C(=O)O)cn3C(C)(C)C)C1 (stereo not given) |  |  |  |  |  |  | MIC (Enterobacter cloacae [17]): 0.25 µg/mL (≈ 0.664 µM); MIC (Pseudomonas aeruginosa [15]): 4 µg/mL (≈ 10.6 µM)
